The test system of one assay is U2OS cells. The assay is described as follows: Flow cytometry, early apoptosis, adriamycin. It is filed as cell-based. To be noted: adriamycin 1 μg ml−1, one day; control cells (control siRNA); n=4. The method in brief:
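U2OS cells were transfected with PIMT or control siRNA. After 2 days they were treated with adriamycin, and apoptotic cells were scored by flow cytometry one day later. At least 10,000 cells were analysed per treatment. Significance was tested by Student's t-test.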

The next assay has as its system PIMT. Kind of assay: In vitro methylation assay with recombinant GST-PIMT. It is filed as biochemical. Conditions: GST-p53 1–82 methylated by GST-PIMT or His-PIMT, followed by NaOH; fluorography.
The test system of a further assay is p53 ubiquitination. Kind of assay: p53 ubiquitination. It is filed as cell-based. Conditions: U2OS or H1299 cells, MG132 40 μM.
A further assay concerns p53. The assay is described as follows: p53 protein level, immunoblot. It is filed as cell-based. Conditions: U2OS cells, PIMT siRNA/shRNA or ectopic PIMT expression.
For assay [1], the system named is p21 or Bax promoter luciferase. Kind of assay: Luciferase assay, p53-dependent transcription. It is filed as cell-based. To be noted: H1299 cells, p21-luc or Bax-luc; n=4.
The test system of the next assay is p53-HDM2 interaction. The assay is described as follows: p53-HDM2 co-immunoprecipitation. It is filed as cell-based. Conditions: U2OS cells (PIMT siRNA) or H1299 cells (HA-p53, Flag-PIMT). The method in brief:
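Supernatants were incubated overnight at 4 °C with FLAG-, HA- or p53-antibody agarose and washed twice. Eluates were boiled 5 min, run on 4–12% Bis–Tris gels and immunoblotted with HRP-conjugated primary antibodies using chemiluminescence.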

We go through 3 molecules from article PMC3621463 (Nature Communications, 2012).

On to `COc1cccc2c1C(=O)c1c(O)c3c(c(O)c1C2=O)C[C@@](O)(C(=O)CO)C[C@@H]3O[C@H]1C[C@H](N)[C@H](O)[C@H](C)O1` [adriamycin], for which, in the assay on U2OS cells, the early apoptosis was 19.5%.
As to “p53 (amino acids 1–82): N terminus of p53 (amino acids 1–82)”, the “methylation after alkaline treatment” value with PIMT is reported as “removed upon alkaline treatment”.
Regarding “protein L-isoaspartyl methyltransferase [PIMT]”, the “ubiquitination of p53” value with p53 ubiquitination is “increased p53 ubiquitination”. In addition, the p53 protein level result in the assay with p53 was “decreased the p53 protein levels in a dose-dependent manner”. Also, the p53-dependent transcription result in assay [1] was “inhibited the p53-dependent transcription of both reporter genes”. Moreover, the p53-HDM2 interaction entry with p53-HDM2 interaction is “enhanced”.
